Results reported in PMC3607822 (The Journal of General Physiology, 2013).

Key:
[1] = target: CNGA3 ΔN (2-156) channels (Homo sapiens, UniProt Q16281); assay: Inside-out patch clamp, CNGA3 ΔN; type: biochemical
[2] = target: T1, A3-N7R-A,RR-QQ+B3 channels (Homo sapiens, UniProt Q16281+Q9NQW8, R101A/R103A/R643Q/R646Q/R72A/R75A/R81A/R82A/R86A); assay: Inside-out patch clamp, A3-N7R-A,RR-QQ+B3; type: biochemical
T1 sequence (Q16281 1-694 R72A/R75A/R81A/R82A/R86A/R101A/R103A/R643Q/R646Q): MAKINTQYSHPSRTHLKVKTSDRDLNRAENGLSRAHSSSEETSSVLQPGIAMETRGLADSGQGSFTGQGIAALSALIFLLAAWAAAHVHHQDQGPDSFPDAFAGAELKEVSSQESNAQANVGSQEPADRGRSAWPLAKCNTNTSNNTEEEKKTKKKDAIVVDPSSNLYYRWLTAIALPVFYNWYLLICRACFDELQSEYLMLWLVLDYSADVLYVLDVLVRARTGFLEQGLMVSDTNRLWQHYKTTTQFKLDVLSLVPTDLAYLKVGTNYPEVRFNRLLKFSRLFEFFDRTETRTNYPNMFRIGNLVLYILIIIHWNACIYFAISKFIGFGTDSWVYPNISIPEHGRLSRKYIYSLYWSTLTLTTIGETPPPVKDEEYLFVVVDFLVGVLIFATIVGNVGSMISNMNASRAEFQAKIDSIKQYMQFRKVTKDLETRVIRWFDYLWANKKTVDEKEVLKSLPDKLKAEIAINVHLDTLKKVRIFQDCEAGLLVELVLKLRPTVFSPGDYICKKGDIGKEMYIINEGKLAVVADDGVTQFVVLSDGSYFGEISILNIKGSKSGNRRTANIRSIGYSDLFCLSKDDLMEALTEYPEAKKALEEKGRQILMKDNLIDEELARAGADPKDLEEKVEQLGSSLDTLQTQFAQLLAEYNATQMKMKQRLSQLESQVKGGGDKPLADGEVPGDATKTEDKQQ
T1 sequence (Q9NQW8 1-809): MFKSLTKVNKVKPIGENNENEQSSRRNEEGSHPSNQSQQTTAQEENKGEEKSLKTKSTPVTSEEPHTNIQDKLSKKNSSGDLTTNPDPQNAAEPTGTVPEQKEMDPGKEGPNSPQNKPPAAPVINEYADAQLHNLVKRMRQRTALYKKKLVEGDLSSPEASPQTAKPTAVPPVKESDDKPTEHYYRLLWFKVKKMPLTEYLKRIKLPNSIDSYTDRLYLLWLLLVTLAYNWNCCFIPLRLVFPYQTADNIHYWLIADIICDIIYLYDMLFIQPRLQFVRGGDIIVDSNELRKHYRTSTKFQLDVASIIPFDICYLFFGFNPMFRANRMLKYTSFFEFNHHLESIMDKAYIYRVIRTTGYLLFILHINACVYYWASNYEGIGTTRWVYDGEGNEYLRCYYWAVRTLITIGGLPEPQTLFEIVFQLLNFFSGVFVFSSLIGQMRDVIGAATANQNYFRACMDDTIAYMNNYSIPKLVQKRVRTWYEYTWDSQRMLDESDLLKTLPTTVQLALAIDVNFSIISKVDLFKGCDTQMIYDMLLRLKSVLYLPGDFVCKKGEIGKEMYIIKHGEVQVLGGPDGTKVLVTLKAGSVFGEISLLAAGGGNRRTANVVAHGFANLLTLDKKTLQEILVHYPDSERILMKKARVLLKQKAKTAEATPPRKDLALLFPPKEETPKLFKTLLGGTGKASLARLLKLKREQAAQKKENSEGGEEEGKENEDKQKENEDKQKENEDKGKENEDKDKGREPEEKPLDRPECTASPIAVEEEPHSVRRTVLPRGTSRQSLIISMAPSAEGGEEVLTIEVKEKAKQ
In short: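 Subunit cRNAs (~20 ng, B in excess over A) injected into stage IV Xenopus oocytes; inside-out patches 2–7 d later, 20–22°C, symmetric 130 mM NaCl, 0.2 mM EDTA, 3 mM Hepes pH 7.2. Heteromer formation checked by 25 µM l-cis-diltiazem with 1 mM cGMP. diC8 phosphoinositides applied intracellularly in phosphatase-inhibitor cocktail. cGMP dose–response at +80 mV, leak-subtracted, Hill fit before/after for K1/2; mean ± SEM.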

| Hill coefficient ([1]; cGMP activation) | EC50 ([1]; read-out: K1/2 cGMP, +80 mV, no PIPn) | regulation of apparent cGMP affinity ([2]; 10 µM PIP2 or 1 µM PIP3) | percent change in K1/2 cGMP caused by PIP3 ([2]; 10 µM PIP3) | Compound |
| --- | --- | --- | --- | --- |
| 1.77 ± 0.07 (9) | 9.16 ± 0.65 µM | – | – | Nc1nc2c(ncn2[C@@H]2O[C@@H]3COP(=O)(O)O[C@H]3[C@H]2O)c(=O)[nH]1 [cGMP, cyclic guanosine monophosphate] |
| – | – | insensitive to regulation | 2 ± 8% | phosphatidylinositol (3,4,5)-trisphosphate [PIP3] |
